Legend:
Settings in all cases: stereoisomer not certain
OR4K17 (Homo sapiens) = OR4K17 (Homo sapiens) (UniProt Q8NGC6)
Method in brief: (§1)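 Each entry records the cell line, G-protein, co-transfected protein and tags used. Methods varied with the source, often transient luciferase assays in mammalian cell lines. A receptor–molecule pair is called responsive (active) if the original authors judged its signal statistically different from baseline and non-responsive (inactive) otherwise.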

OR4K2 (Homo sapiens) = OR4K2 (Homo sapiens) (UniProt Q8NGD2)
Sequence of OR4K2 (Homo sapiens) (Q8NGD2 whole entry): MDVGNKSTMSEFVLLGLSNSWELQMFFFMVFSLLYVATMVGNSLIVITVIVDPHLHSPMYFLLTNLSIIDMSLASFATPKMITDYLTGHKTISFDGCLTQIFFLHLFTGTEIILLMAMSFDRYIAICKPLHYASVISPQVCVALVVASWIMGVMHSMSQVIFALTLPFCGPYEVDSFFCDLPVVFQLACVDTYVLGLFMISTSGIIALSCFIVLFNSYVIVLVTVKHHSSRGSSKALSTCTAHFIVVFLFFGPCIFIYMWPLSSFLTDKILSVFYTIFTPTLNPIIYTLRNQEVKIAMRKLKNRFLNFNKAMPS
Method in brief: as §1

OR4K3 (Homo sapiens) = OR4K3 (Homo sapiens) (UniProt Q96R72)
Sequence of OR4K3 (Homo sapiens) (Q96R72 whole entry): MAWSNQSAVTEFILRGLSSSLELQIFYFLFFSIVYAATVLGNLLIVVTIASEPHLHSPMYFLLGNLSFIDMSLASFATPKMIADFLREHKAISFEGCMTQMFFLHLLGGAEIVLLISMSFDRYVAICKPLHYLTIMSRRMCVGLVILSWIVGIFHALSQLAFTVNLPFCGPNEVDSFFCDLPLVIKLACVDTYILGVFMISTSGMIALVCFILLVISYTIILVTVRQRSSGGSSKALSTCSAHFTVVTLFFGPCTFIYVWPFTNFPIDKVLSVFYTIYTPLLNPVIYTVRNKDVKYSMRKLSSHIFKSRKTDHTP
Method in brief: as §1

OR4K5 (Homo sapiens) = OR4K5 (Homo sapiens) (UniProt Q8NGD3)
Sequence of OR4K5 (Homo sapiens) (Q8NGD3 whole entry): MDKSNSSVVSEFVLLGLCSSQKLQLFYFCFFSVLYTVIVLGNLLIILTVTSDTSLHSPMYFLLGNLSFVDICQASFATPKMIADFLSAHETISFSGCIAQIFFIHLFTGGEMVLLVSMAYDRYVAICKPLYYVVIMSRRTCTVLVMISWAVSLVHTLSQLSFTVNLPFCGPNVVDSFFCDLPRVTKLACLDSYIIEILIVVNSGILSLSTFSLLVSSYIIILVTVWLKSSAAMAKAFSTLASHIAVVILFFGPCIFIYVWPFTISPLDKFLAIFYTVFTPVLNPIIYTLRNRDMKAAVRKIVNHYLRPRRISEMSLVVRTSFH
Method in brief: as §1

OR4L1 (Homo sapiens) = OR4L1 (Homo sapiens) (UniProt Q8NH43)
Sequence of OR4L1 (Homo sapiens) (Q8NH43 whole entry): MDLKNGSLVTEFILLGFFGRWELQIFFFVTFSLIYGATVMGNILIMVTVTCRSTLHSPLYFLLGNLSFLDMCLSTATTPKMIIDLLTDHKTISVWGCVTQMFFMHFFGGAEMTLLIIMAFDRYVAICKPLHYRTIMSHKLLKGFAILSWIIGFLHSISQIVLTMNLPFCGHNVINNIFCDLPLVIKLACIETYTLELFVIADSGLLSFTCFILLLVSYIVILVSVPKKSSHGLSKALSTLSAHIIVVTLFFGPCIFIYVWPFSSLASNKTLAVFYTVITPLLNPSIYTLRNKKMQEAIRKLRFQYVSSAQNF
Method in brief: as §1

OR4M1 (Homo sapiens) = OR4M1 (Homo sapiens) (UniProt Q8NGD0)
Sequence of OR4M1 (Homo sapiens) (Q8NGD0 whole entry): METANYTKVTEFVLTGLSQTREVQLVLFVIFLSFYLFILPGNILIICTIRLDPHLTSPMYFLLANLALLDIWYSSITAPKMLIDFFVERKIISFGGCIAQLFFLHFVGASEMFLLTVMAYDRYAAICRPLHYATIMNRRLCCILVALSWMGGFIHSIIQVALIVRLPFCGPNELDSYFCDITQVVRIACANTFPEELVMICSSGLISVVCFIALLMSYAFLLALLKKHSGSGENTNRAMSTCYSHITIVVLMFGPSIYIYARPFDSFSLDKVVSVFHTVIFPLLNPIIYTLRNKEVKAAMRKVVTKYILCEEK
Method in brief: as §1

OR4K2 = tested on: OR4K2
Sequence of OR4K2 (as listed by the source): as the sequence (Q8NGD2 whole entry) above, with N307I counted along it
Method in brief: as §1

OR4KF = tested on: OR4KF
Sequence of OR4KF (as listed by the source): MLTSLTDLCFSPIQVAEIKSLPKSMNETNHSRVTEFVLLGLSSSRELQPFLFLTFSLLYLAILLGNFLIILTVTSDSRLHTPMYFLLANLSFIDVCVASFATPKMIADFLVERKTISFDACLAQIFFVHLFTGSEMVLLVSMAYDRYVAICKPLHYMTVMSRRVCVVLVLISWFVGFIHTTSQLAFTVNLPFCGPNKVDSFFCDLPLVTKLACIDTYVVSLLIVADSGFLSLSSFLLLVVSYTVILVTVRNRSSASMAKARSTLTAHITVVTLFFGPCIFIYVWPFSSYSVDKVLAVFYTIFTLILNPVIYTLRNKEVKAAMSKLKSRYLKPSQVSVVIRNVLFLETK
Method in brief: as §1

OR4KH = tested on: OR4KH
Sequence of OR4KH (as listed by the source): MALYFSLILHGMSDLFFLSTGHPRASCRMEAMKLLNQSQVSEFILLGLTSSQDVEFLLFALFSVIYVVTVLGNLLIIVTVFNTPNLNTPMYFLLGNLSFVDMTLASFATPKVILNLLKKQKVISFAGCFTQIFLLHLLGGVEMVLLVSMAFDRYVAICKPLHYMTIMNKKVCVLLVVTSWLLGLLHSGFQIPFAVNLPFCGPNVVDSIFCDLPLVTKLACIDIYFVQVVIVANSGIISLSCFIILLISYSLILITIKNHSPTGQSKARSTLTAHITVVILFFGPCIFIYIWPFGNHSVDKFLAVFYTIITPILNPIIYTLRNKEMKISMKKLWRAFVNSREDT
Method in brief: as §1

OR4L1 = tested on: OR4L1
Sequence of OR4L1 (as listed by the source): as the sequence (Q8NH43 whole entry) above, with R52S counted along it
Method in brief: as §1

Measured: odorant receptor agonist call

Sequence of OR4K17 (Homo sapiens) (Q8NGC6 as listed by the source): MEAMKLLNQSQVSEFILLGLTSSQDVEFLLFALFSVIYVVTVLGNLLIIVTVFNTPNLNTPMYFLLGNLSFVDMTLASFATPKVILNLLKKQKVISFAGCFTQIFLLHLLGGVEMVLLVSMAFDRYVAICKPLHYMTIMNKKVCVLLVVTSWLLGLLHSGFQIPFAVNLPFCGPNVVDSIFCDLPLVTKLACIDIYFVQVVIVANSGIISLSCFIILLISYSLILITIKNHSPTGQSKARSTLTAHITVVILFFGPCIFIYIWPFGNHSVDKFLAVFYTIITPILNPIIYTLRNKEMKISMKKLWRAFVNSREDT

Cc1c([N+](=O)[O-])c(C)c([N+](=O)[O-])c(C(C)(C)C)c1[N+](=O)[O-]
inactive: OR4K17 (Homo sapiens) | OR4K2 (Homo sapiens) | OR4K3 (Homo sapiens) | OR4K5 (Homo sapiens) | OR4L1 (Homo sapiens) | OR4M1 (Homo sapiens)

C=CCOC(=O)Cc1ccccc1
not listed: OR4K17 (Homo sapiens) | OR4K3 (Homo sapiens)
inactive: all other assays above

Reference: the M2OR odorant receptor database
